Laboratory results: paper PMC10206482 (RSC Advances, 2023)
Converted amounts (≈) assume the structure as drawn.

Experiments:
human hepatoma (Huh-7) = assay: MTT antiproliferative assay, Huh-7; assay type: cell-based; settings: Huh-7, read-out: Human hepatoma (Huh-7) IC50
Summary of the method: (§1)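 Colorimetric MTT viability readout, run in parallel on human Huh-7 hepatoma, A549 lung adenocarcinoma and MCF-7 breast cancer cells, and on MDCK canine kidney cells as the non-cancerous model. Test compound at four concentrations (0.1, 1, 10, 100 μM), with Taxol as the positive reference. % viability was plotted against concentration, and IC50 was derived as 50% growth inhibition relative to untreated control.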

[1] = tested on: Michigan Cancer Foundation-7 breast cancer (MCF-7); assay: MTT antiproliferative assay, MCF-7; assay type: cell-based; settings: Homo sapiens, MCF7, read-out: Michigan cancer foundation-7 breast cancer (MCF-7) IC50
Summary of the method: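 Human MCF-7 breast cancer cells were exposed to the test compound at 0.1, 1, 10 and 100 μM, with Taxol as positive reference. Viability was read by MTT and plotted as % cell viability against concentration (μM). IC50 is the concentration giving 50% growth inhibition relative to untreated control cells, taken from the dose–response curve.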

tubulin = assay: Tubulin polymerization assay; assay type: biochemical; settings: for Inhibition (%) of tubulin polymerisation: in vitro tubulin inhibition assay; for IC50: read-out: IC50 tubulin polymerisation; for IC50 / IC50 tubulin polymerisation: as printed in Table 2 and results text
Summary of the method: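 Turbidimetric tubulin polymerization, using tubulin at 4 mg ml⁻¹. Test compound came from a 2 mM DMSO stock, diluted with water to final 0.1, 1, 10 and 100 μM. Polymerization was started by moving the reaction from 4 °C to a pre-warmed 37 °C plate. Absorbance at 340 nm was followed kinetically at 37 °C (0.5 cm pathlength). CA-4 served as reference.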

[2] = tested on: lung cell cancer adenocarcinoma (A549); assay: MTT antiproliferative assay, A549; assay type: cell-based; settings: Homo sapiens, A549, read-out: Lung cell cancer adenocarcinoma (A549) IC50
Summary of the method: as §1

mammary tumors = assay: In vivo DMBA-induced breast cancer model: tumor size and histopathology; design: species or system Wistar rats; settings: after treatment, 2 mg per kg per week
[3] = Body weight of tumor-bearing rats during treatment; assay type: in vivo, Wistar rats; settings: 2 mg per kg per week, day 0 to day 42
(A549) cells = assay: Morphological assessment of A549 cells; assay type: cell-based, human; settings: 100 μM, 48 h, compared to untreated control
Summary of the method: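 Living cells were examined by inverted light microscopy for morphology changes, after exposure to test compound. Comparators were an untreated control and a Taxol-treated positive control.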

Structure (SMILES)	IC50 (human hepatoma (Huh-7))	IC50 [1]	Inhibition (%) of tubulin polymerisation (tubulin)	IC50 (tubulin)	IC50 [2]	IC50 tubulin polymerisation (tubulin)	Histopathology of mammary gland (H&E): inflammatory cells infiltrates (mammary tumors)	Effect on rats' body weights [3]	Morphological assessment of cells ((A549) cells)
COc1cc(/C=C2\CN(C(C)=O)CC3C2=NN(c2ccccc2)C3c2ccc(O)c(OC)c2)ccc1O (stereo not shown) [5a, (E)-5-Acetyl-7-(4-hydroxy-3-methoxybenzylidene)-3-(4-hydroxy-3-methoxyphenyl)-2-phenyl-2,3,3a,4,6,7-hexahydro-5H-pyrazolo[4,3-c]pyridine]	5.47 µM	5.27 µM	76%	6.06 µM	20.3 µM				
COc1cc(/C=C2\CN(C(C)=O)CC3=C2NC(=S)NC3c2ccc(O)c(OC)c2)ccc1O (stereo not shown) [4a, (E)-6-Acetyl-8-(4-hydroxy-3-methoxybenzylidene)-4-(4-hydroxy-3-methoxyphenyl)-1,3,4,5,7,8-hexahydro-2H-pyrido[4,3-d]pyrimidin-2-thione]	2.48 µM	8.01 µM			46.9 µM				
CCOc1cc(/C=C2\CN(C(C)=O)CC3C2=NN(c2ccccc2)C3c2ccc(O)c(OCC)c2)ccc1O (stereo not shown) [5b, (E)-5-Acetyl-7-(3-ethoxy-4-hydroxybenzylidene)-3-(3-ethoxy-4-hydroxyphenyl)-2-phenyl-2,3,3a,4,6,7-hexahydro-5H-pyrazolo[4,3-c]pyridine]	2.23 µM	9.04 µM	70%	12.6 µM	15.2 µM				
COc1cc(/C=C2\CN(C(C)=O)CC3=C2OC(N)=C(C#N)C3c2ccc(O)c(OC)c2)ccc1O (stereo not shown) [3a, (E)-6-Acetyl-2-amino-3-cyano-8-(4-hydroxy-3-methoxybenzylidene)-4-(4-hydroxy-3-methoxyphenyl)-5,6,7,8-tetrahydro-4H-pyrano[3,2-c]pyridine]	3.88 µM	8.87 µM	79%	15.6 µM	31.6 µM				
CC(=O)N1CC2=C(OC(N)=C(C#N)C2/C=C/c2ccccc2)/C(=C/C=C/c2ccccc2)C1 (stereo not shown) [3d, (E)-6-Acetyl-2-amino-3-cyano-8-((E)-3-phenylallylidene)-4-((E)-styryl)-5,6,7,8-tetrahydro-4H-pyrano[3,2-c]pyridine]	20.7 µM								
CCOc1cc(/C=C2\CN(C(C)=O)CC3=C2OC(N)=C(C#N)C3c2ccc(O)c(OCC)c2)ccc1O (stereo not shown) [3b, (E)-6-Acetyl-2-amino-3-cyano-4-(3-ethoxy-4-hydroxy-phenyl)-8-(3-ethoxy-4-hydroxy-benzylidene)-5,6,7,8-tetrahydro-4H-pyrano[3,2-c]pyridine]	6.54 µM	6.13 µM	81%	4.03 µM	15.5 µM	4.03 µg/mL (≈ 8 µM)	intensity of inflammatory cells infiltrates decreased	did not have a significant effect	apparent cell toxicity
CCOc1cc(/C=C2\CN(C(C)=O)CC3=C2NC(=S)NC3c2ccc(O)c(OCC)c2)ccc1O (stereo not shown) [4b, (E)-6-Acetyl-8-(3-ethoxy-4-hydroxybenzylidene)-4-(3-ethoxy-4-hydroxyphenyl)-1,3,4,5,7,8-hexahydro-2H-pyrido[4,3-d]pyrimidin-2-thione]	7.27 µM	16 µM			42.3 µM				
CC(=O)N1CC2=C(OC(N)=C(C#N)C2c2ccc(Cl)cc2)/C(=C/c2ccc(Cl)cc2)C1 (stereo not shown) [3c, (E)-6-Acetyl-2-amino-3-cyano-8-(4-chlorobenzylidene)-4-(4-chlorophenyl)-5,6,7,8-tetrahydro-4H-pyrano[3,2-c]pyridine]	17.7 µM	6.38 µM			61.2 µM				
CC(=O)O[C@H]1C(=O)[C@@]2(C)[C@H]([C@H](OC(=O)c3ccccc3)[C@]3(O)C[C@H](OC(=O)[C@H](O)[C@@H](NC(=O)c4ccccc4)c4ccccc4)C(C)=C1C3(C)C)[C@]1(OC(C)=O)CO[C@@H]1C[C@@H]2O [Taxol, reference compound]	6.68 µM	12.3 µM			38.1 µM		intensity of inflammatory cells infiltrates decreased	did not have a significant effect	apparent cell toxicity
